Assay results collected from several papers.
HTR2C: 5-hydroxytryptamine receptor 2C (HTR2C, Homo sapiens, UniProt P28335)

| Compound | target | test | setting | endpoint | result |
| --- | --- | --- | --- | --- | --- |
| CC(C)CC(=O)OC[C@H]1O[C@@](C#N)(c2ccc3c(N)ncnn23)[C@H](O)[C@@H]1O | HTR2C | cell-free assay | 20 µM | inhibition | 10% |
| [2H]c1c([2H])c([C@]2([2H])CCCN2C(=O)C(C)(C)Oc2ccc3cn[nH]c3c2)c([2H])c([2H])c1C([2H])([2H])[2H] | BMP-2-inducible protein kinase (BMP2K, Homo sapiens, UniProt Q9NSY1) | binding, competition with immobilised ligand | 1 µM | remaining binding | 77% |
| c1cncc([C@@H]2CCCN2)c1 | HTR2C | ligand displacement | 50 µM | inhibition | -12.7% |
| COc1cc(C(F)(F)F)c(OC)cc1C1CCCNC1 (centres unmarked) | HTR2C | G protein activation, agonist, BRET | – | Emax | 85% |
| COc1cc2c3c(c1OC)-c1c(OC)ccc(O)c1CC3N(C)CC2 (centres unmarked) | 5-hydroxytryptamine receptor 2B (HTR2B, Homo sapiens, UniProt P41595) | ligand displacement, radioligand | 10 µM | inhibition | 86% |
| Nc1ncnc2c1ncn2[C@@H]1O[C@H](C[C@@H](N)CC[C@H](N)C(=O)O)[C@@H](O)[C@H]1O | mRNA cap guanine-N(7) methyltransferase (RNMT, Homo sapiens, UniProt O43148) | enzyme activity, inhibitor | 50 µM | inhibition | 85.3% |
| CN1CCC[C@H]1c1cccnc1 | Neuronal acetylcholine receptor; alpha3/beta4 (Rattus norvegicus, UniProt P04757+P12392) | ligand displacement, radioligand | 50 µM | inhibition | 65.5% |
| COc1cc2c3c(c1OC)-c1c(cccc1OC)CC3N(C)CC2 (racemic) | HTR2C | ligand displacement, radioligand | 10 µM | inhibition | 51% |
